Measurements from publication PMC7704123 (Journal of natural products, 2020).

How the values were obtained:
Type in all cases: cell-based, human
[1] = tested on: mTORC1 signaling in MDA-MB-231 cells; assay: Immunoblotting of mTORC1 signaling pathway; conditions: immunoblot
Procedure, shortened: (§1)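 Cells (IMEM, 5% FBS) exposed to 100 nM test compound, 100 nM oligomycin, 10 nM rapamycin or DMSO vehicle for 2, 6 or 18 h. Scraped whole-cell lysates with PMSF, Na3VO4 and protease inhibitors; 10 μg protein per lane on 10% Bis-Tris SDS-PAGE, PVDF transfer. Blots probed for phospho/total AKT S473, mTOR S2448, S6K T389, RPS6 S235/236, 4E-BP1 T37/46 and GAPDH; IRDye infrared detection; two independent experiments.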

[2] = tested on: mTORC1 signaling in MDA-MB-453 cells; assay: Immunoblotting of mTORC1 signaling pathway; conditions: immunoblot
Procedure, shortened: as §1

[3] = tested on: MDA-MB-453 and SUM185PE cells; assay: SRB assay, LAR subtype TNBC cell lines taken together; conditions: MDA-MB-453 and SUM185PE versus MDA-MB-231, HCC1806 and HCC70, Figure 7C
Procedure, shortened: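 Cells seeded at predetermined densities, left to adhere, then given test compound or DMSO vehicle for 48 h. Fixed, stained with sulforhodamine B, absorbance read at 560 nm. MDA-MB-453, MDA-MB-231 and SUM185PE were grown in IMEM with 5% FBS; HCC1806 and HCC70 in RPMI-1640 with 5% FBS. Proliferation taken relative to vehicle; GI50 by non-linear regression; three independent experiments, each in triplicate.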

[4] = 100 nM oligomycin, 2, 6 or 18 h

Row | SMILES | mTOR signaling ([1]; 10 nM rapamycin, 2, 6 or 18 h) | mTOR signaling ([2]; 10 nM rapamycin, 2, 6 or 18 h) | growth of LAR cells as compared to other TNBC cell lines [3] | mTOR activity (RPS6 and S6K phosphorylation) [1, 4] | mTOR activity (RPS6 and S6K phosphorylation) [2, 4]
1 | CO[C@H]1C[C@@H]2CC[C@@H](C)[C@@](O)(O2)C(=O)C(=O)N2CCCC[C@H]2C(=O)O[C@H]([C@H](C)C[C@@H]2CC[C@@H](O)[C@H](OC)C2)CC(=O)[C@H](C)/C=C(\C)[C@@H](O)[C@@H](OC)C(=O)[C@H](C)C[C@H](C)/C=C/C=C/C=C/1C [Rapamycin] | inhibited mTOR signaling in both cell lines | inhibited mTOR signaling in both cell lines | – | – | –
2 | CC[C@H]1/C=C/C=C/C[C@@H](C)[C@H](O)[C@@](C)(O)C(=O)[C@@H](C)[C@H](O)[C@@H](C)C(=O)[C@@H](C)[C@H](O)[C@@H](C)/C=C/C(=O)O[C@@H]2[C@H](C)[C@H](CC1)O[C@]1(CC[C@H](C)[C@H](C[C@@H](C)O)O1)[C@H]2C [oligomycin] | – | – | selectively inhibited the growth | but not in the resistant MDA-MB-231 cells | selectively inhibited mTOR activity
